{"source": "PubChem BioAssay AID493091", "about": "(Sanford-Burnham Center for Chemical Genomics, 2011)", "note": "Hit rate of the full screen: of about 340,000 compounds, about 3,000 (0.88%) were called active. This excerpt belongs to a sample that is enriched for actives. A number with no mark means an inactive call.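 Rule for the calls: active = inhibition above about 50% at 20 µM (limit read from the data); inactive = the rest.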"}
{"target": "Carboxy-terminal domain RNA polymerase II polypeptide A small phosphatase 1 (Homo sapiens) (UniProt Q9GZU7)", "sequence (Q9GZU7 76-261 limits assumed)": "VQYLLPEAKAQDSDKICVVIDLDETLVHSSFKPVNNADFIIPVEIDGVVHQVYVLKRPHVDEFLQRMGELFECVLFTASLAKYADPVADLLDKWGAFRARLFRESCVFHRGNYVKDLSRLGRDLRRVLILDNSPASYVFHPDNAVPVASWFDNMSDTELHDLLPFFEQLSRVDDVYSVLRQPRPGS", "assay": "Scp-1 phosphatase inhibitors, primary screen, biochemical, colorimetric, uHTS (AID 493091);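 note: plate controls were DMSO wells with enzyme for no effect and wells lacking enzyme for full effect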", "conditions": "Recombinant Scp1, phosphopeptide, malachite green phosphate absorbance; at 20 µM; hits give high values", "summary_of_the_method": "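Test system: SCP-1 phosphatase catalytic domain, residues 76-261; measured by: colorimetric phosphate reagent with accelerator and stabiliser, absorbance at 630 nm; timing: enzyme reaction 45 min at room temperature, colour 5 min, stabilisation 30 min; also added: Phosphorylated 17-residue peptide substrate; compound dosing: one concentration, 20 µM, with 1.0% DMSO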"}
{"compound": "C=C1CCN([C@H](C(=O)NCc2cc(OC)c(OC)c(OC)c2)C(C)C)S(=O)(=O)c2ccccc21", "inhibition": "-5.59%"}
{"compound": "N=C1C(=O)OCC1c1ccccc1NC(=O)CN1CCCCC1", "note": "(stereo not given)", "inhibition": "-9.11%"}
{"compound": "CNS(=O)(=O)c1cccc(C(=O)OCC(=O)N2c3ccccc3NC(=O)C2(C)C)c1", "inhibition": "51% (active)"}
{"compound": "CN(c1ccccc1)S(=O)(=O)c1ccc(Cl)c(C(=O)OCC(N)=O)c1", "inhibition": "-10.7%"}
{"compound": "CN(C)C(CNC(=O)c1ccc(S(=O)(=O)NCc2ccco2)cc1)c1ccccc1", "note": "(stereo not given)", "inhibition": "-0.87%"}
{"compound": "COc1cccc(NC(=O)CCNS(=O)(=O)c2ccc3c(c2)oc(=O)n3C)c1", "inhibition": "6.79%"}
{"compound": "Cc1c(CCC(=O)N[C@@H](CC(C)C)C(=O)O)c(=O)oc2c(C)c3oc4c(c3cc12)CCCC4", "inhibition": "-2.45%"}
{"compound": "COc1ccc(-c2ccc(CCC(=O)O)n2-c2ccc(O)cc2)cc1", "inhibition": "-8.68%"}
{"compound": "O=C(Nc1cccc(Br)c1)C1CC(=O)N(C2CCCC2)C1", "note": "(stereo not given)", "inhibition": "-7.74%"}
{"compound": "Cc1ccc(S(=O)(=O)NCC(C)NS(C)(=O)=O)cc1", "note": "(stereo not given)", "inhibition": "-4.62%"}
{"compound": "Oc1[nH]c2ccccc2c1N=Nc1c(F)c(F)c(F)c(F)c1F", "inhibition": "-10.4%"}
{"compound": "Cc1ccnc(NS(=O)(=O)c2ccc(NC(=O)c3oc4ccccc4c3C)cc2)n1", "inhibition": "-7.13%"}
{"compound": "O=C(Nc1ccc(-c2ccc3nncn3n2)cc1)C1CCCCC1", "inhibition": "-12.9%"}
{"compound": "CCCc1nc(-c2cc3cc(C)ccc3[nH]c2=O)no1", "inhibition": "65.2% (active)"}
{"compound": "O=C(Oc1ccc(-c2nc(-c3ccccn3)no2)cc1)c1ccccc1", "inhibition": "7.66%"}
{"compound": "COc1ccc(OC)c(NC(=O)CSc2nc(-c3ccccc3)cc(=O)[nH]2)c1", "inhibition": "81.5% (active)"}
{"compound": "Cc1c(CCO)c(=O)n(-c2ccccc2)n1S(=O)(=O)c1ccc(F)cc1", "inhibition": "-6.22%"}
{"compound": "CCCc1cc(=O)[nH]c(SCC(=O)Nc2ccc(C(=O)Nc3ccccc3OC)cc2)n1", "inhibition": "-2.71%"}
{"compound": "COc1ccc(/C=C/C(=O)OCC(=O)NC2CCCCCC2)cc1OC", "inhibition": "53% (active)"}
{"compound": "Cc1ccc(-c2c3c(=O)n(C)c(=O)n(C)c3cn2-n2cnnc2)cc1", "inhibition": "-6%"}
{"compound": "C=Cc1ccc(C(=O)N2CCCC(CCC(=O)N3CCN(c4ccccn4)CC3)C2)cc1", "note": "(stereo not given)", "inhibition": "87.9% (active)"}
{"compound": "O=C(NN=Cc1ccccc1O)NN=Cc1ccccc1O", "inhibition": "85.7% (active)"}
{"compound": "CCOC(=O)c1cnn(Cc2ccccc2Cl)c1N", "inhibition": "-4.87%"}
{"compound": "O=C(COC(=O)c1cccnc1Cl)NC12CC3CC(CC(C3)C1)C2", "inhibition": "-2.71%"}
{"compound": "Cc1cc(/C=C2\\SC(=Nc3ccc(N4CCOCC4)cc3)N(C)C2=O)c(C)n1-c1cccnc1", "inhibition": "-4.38%"}
{"compound": "COc1ccc(S(=O)(=O)N2CCN(C(=O)c3cc(C)oc3C)CC2)cc1", "inhibition": "-8.28%"}
{"compound": "C=C(C)C(=O)Nc1cccc(C2=NOC3(C2)C[C@H](C(N)=O)N(C(=O)C(c2ccccc2)c2ccccc2)C3)c1", "note": "(stereo not given in full)", "inhibition": "70.2% (active)"}
{"compound": "Cc1ccc(N=Cc2c(O)cc(C)oc2=O)c(C)c1", "inhibition": "-1.31%"}
{"compound": "O=C(CNC(=O)C(c1ccccc1)c1ccccc1)N/N=C\\c1ccc2c(c1)OCO2", "inhibition": "59.5% (active)"}
{"compound": "CCN(CC)c1ccc(C(=O)NNC(=O)CCc2nc3ccccc3c(=O)[nH]2)cc1", "inhibition": "-4.7%"}
{"compound": "COc1ccc2[nH]c(=S)cc(C)c2c1", "inhibition": "-4.32%"}
{"compound": "COCCNC(=S)N1CCN(C)CC1", "inhibition": "-7.43%"}
{"compound": "O=C1C(=O)N(c2ccccc2)c2ccccc21", "inhibition": "-4.37%"}
{"compound": "C=CCn1c(=S)[nH]c2scc(-c3ccco3)c2c1=O", "inhibition": "67.9% (active)"}
{"compound": "NS(=O)(=O)c1cccc(NC(=O)CSc2nc3ccccc3n2-c2ccccc2)c1", "inhibition": "-22.7%"}
{"compound": "O=C(CCn1ccc([N+](=O)[O-])n1)Nc1nccs1", "inhibition": "-5.19%"}
{"compound": "COc1cc(SC)ccc1C(=O)N(Cc1ccccc1)c1ccccc1", "inhibition": "-9.22%"}
{"compound": "CN(C)c1nc2n(c(=O)n1)CCO2", "inhibition": "1.74%"}
{"compound": "CCOC(=O)c1c(NC(=O)CNC2CCCc3ccccc32)sc(C(N)=O)c1C", "note": "(stereo not given)", "inhibition": "-9.44%"}
{"compound": "CS(=O)(=O)N(CC(=O)NCc1ccco1)c1ccc2c(c1)OCO2", "inhibition": "17.7%"}
{"compound": "COc1ccc(C(=O)NCc2nnc(SCC(=O)NC3=NCCS3)n2C)cc1", "inhibition": "-3.07%"}
{"compound": "O=C(Nc1nc(-c2ccco2)c(-c2ccco2)s1)c1ccco1", "inhibition": "-3.82%"}
{"compound": "COC(=O)c1cc(S(=O)(=O)Nc2ccc(C)c(F)c2)c[nH]1", "inhibition": "-3.42%"}
{"compound": "CC1CC(C)CN(C/C=C/c2ccccc2[N+](=O)[O-])C1", "note": "(stereo not given)", "inhibition": "-6.48%"}
{"compound": "Cc1coc2cc3oc(=O)c(CCC(=O)O)c(C)c3cc12", "inhibition": "-1.97%"}
{"compound": "CCN(CC)c1ccc([N+](=O)[O-])cc1C(=O)O", "inhibition": "-4.84%"}
{"compound": "Cc1ccccc1C1CC(c2cccs2)=NN1S(C)(=O)=O", "note": "(stereo not given)", "inhibition": "4.93%"}
{"compound": "COc1ccccc1NC(=O)c1ccc(N2CC3CC(C2)c2cccc(=O)n2C3)c(NC(=O)c2cccnc2)c1", "note": "(stereo not given)", "inhibition": "-3.99%"}
{"compound": "CCOC(=O)C1CCN(C(=O)C2CCCN(S(=O)(=O)c3ccc(OC)c(Cl)c3)C2)CC1", "note": "(stereo not given)", "inhibition": "-4.52%"}
{"compound": "COc1ccc2oc(=O)cc(-c3cc4ccccc4o3)c2c1", "inhibition": "-1.71%"}
{"compound": "O=C(CCS(=O)(=O)c1ccc(Br)cc1)NCCc1ccc(Cl)cc1", "inhibition": "80% (active)"}
{"compound": "O=CN1CCN(C(=O)c2ccc3c(c2)OCO3)CC1", "inhibition": "-4.58%"}
{"compound": "COc1ccc2oc(=N)c(C(=O)Nc3ccc(Br)cc3)cc2c1", "inhibition": "2.27%"}
{"compound": "CC1CC(C)CN(S(=O)(=O)c2cccc3nonc23)C1", "note": "(stereo not given)", "inhibition": "-1.81%"}
{"compound": "CSc1ccccc1NC(=O)c1cnc2sc(C)cn2c1=O", "inhibition": "-3.98%"}
